Experimental data published in ChEMBL document CHEMBL1811786, “Identification of MK-5710 ((8aS)-8a-methyl-1,3-dioxo-2-[(1S,2R)-2-phenylcyclo- propyl]-N-(1-phenyl-1H-pyrazol-5-yl)hexahydro-imidazo[1,5-a]pyrazine-7(1H)-carboxamide), a potent smoothened antagonist for use in Hedgehog pathway dependent malignancies, part 2” (Bioorg Med Chem Lett, 2011).

What was measured:
[1] = Volume of distribution at steady state in dog; format: ADME, organism-based, Canis lupus familiaris; details: in vivo, read-out: Vdss
[2] = species: Canis familiaris; assay: Clearance in dog; format: ADME, organism-based, Canis lupus familiaris; details: in vivo
[3] = Half life in rat; format: ADME, organism-based; details: in vivo
[4] = Oral bioavailability in rat; format: ADME, organism-based; details: in vivo
[5] = target: T1, Protein smoothened (Homo sapiens, UniProt Q99835); assay: Displacement of BODIPY-cyclopamine from human Smo expressed in HEK293 cells in presence of 2% fetal calf serum; format: cell-based
T1 sequence (Q99835 whole entry): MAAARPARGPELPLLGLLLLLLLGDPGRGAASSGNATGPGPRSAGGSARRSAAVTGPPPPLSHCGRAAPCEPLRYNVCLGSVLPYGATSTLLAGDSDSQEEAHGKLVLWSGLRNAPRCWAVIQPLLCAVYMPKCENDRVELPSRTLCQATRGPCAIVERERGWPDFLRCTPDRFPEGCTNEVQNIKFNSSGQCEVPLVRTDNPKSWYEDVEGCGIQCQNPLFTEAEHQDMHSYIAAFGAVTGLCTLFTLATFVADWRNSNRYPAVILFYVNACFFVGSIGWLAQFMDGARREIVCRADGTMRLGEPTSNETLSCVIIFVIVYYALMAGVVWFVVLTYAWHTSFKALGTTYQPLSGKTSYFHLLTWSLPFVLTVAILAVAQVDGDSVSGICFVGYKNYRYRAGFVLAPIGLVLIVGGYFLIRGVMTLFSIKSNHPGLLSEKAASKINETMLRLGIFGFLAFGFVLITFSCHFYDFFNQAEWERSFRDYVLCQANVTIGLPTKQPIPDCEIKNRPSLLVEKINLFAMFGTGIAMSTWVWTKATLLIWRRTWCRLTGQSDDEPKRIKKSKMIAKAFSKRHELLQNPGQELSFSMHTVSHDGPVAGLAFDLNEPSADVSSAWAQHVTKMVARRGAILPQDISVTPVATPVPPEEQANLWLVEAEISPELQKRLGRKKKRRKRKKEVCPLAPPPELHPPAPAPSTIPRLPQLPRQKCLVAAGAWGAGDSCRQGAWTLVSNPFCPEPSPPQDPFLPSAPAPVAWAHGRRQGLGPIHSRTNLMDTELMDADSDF
How it was run: (§1)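 Competition binding: displacement of fluorescently labeled bodipy-cyclopamine from recombinant human Smo expressed in HEK-293 cells. Run in 2% fetal calf serum and, separately, in 20% normal human serum. IC50 values are means of at least five experiments.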

[6] = Half life in dog; format: ADME, organism-based, Canis lupus familiaris; details: in vivo
[7] = Volume of distribution at steady state in rat; format: ADME, organism-based; details: in vivo, read-out: Vdss
[8] = species: Rattus norvegicus; assay: Clearance in rat; format: ADME, organism-based; details: in vivo
[9] = target: T1, Protein smoothened; assay: Displacement of BODIPY-cyclopamine from human Smo expressed in HEK293 cells in presence of 20% normal human serum; format: cell-based; how it was run: as §1
[10] = target: CYP2C9 (Homo sapiens, UniProt P11712); assay: Inhibition of CYP2C9 at 10 uM; format: ADME
Chain of CYP2C9 (P11712 whole entry): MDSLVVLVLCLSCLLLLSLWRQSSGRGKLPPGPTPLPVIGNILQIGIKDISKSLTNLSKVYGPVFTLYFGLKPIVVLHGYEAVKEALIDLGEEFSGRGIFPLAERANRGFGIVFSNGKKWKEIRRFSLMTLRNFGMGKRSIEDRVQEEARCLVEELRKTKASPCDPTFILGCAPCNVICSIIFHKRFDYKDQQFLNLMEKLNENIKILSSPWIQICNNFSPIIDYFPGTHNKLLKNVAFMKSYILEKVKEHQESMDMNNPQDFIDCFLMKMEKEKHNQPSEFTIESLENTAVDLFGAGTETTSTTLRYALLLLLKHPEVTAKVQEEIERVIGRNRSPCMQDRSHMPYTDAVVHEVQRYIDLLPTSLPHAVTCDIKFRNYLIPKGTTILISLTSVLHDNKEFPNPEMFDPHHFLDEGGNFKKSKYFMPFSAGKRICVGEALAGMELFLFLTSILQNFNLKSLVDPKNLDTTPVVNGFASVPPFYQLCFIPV

[11] = Antiproliferative activity against irradiated Ptch +/- mouse medulloblastoma cells; format: functional; details: Medulloblastoma cell, light or radiation study
How it was run: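 Proliferation of irradiated Ptch +/- mouse medulloblastoma cells, which depend on the Hh pathway; readout reported as CC50.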

[12] = target: CYP3A4 (Homo sapiens, UniProt P08684); assay: Inhibition of CYP3A4 at 10 uM; format: ADME
Chain of CYP3A4 (P08684 whole entry): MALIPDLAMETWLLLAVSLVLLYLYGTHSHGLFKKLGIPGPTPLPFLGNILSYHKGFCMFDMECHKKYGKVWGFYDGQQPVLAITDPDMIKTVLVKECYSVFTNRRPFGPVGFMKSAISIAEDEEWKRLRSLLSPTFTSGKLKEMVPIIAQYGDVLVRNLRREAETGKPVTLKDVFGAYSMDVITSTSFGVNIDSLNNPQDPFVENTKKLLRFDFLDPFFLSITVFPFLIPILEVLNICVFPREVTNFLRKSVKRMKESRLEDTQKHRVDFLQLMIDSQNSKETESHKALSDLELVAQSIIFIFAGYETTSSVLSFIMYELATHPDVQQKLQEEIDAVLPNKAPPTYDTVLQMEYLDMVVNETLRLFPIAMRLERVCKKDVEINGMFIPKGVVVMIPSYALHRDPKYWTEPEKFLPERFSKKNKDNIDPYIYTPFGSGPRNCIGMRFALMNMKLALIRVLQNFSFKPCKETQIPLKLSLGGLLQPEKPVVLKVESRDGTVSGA

[13] = Plasma protein binding in human assessed as unbound fraction; format: ADME, cell-free

Row | SMILES | half-life [3] [h] | IC50 [5] [nM] | Vd [7] [L/kg] | clearance [8] [mL/min/kg] | IC50 [9] [nM] | also measured
1 | O=C(Nc1cccc(Cl)c1Cl)N1CCN2C(=O)N([C@@H]3C[C@H]3c3ccccc3)C(=O)[C@H]2C1 |  | 1700 |  |  |  | 
2 | O=C(Nc1c(Cl)cc(F)cc1Cl)N1CCN2C(=O)N([C@H]3C[C@@H]3c3ccccc3)C(=O)[C@@H]2C1 |  | 180 |  |  | 520 | 
3 | O=C(Nc1ccccc1-c1ccccc1)N1CCN2C(=O)N([C@H]3C[C@@H]3c3ccccc3)C(=O)[C@@H]2C1 | 2.7 | 21 | 8 | 56 | 70 | inhibition at 10 µM [10]: 50%; CC50 [11]: 2 nM; inhibition at 10 µM [12]: 50%; fraction unbound [13]: 0.044
4 | O=C(Nc1ccccc1-c1ccccc1)N1CCN2C(=O)N(C3CC3c3ccccc3)C(=O)C2C1 (stereo in doubt; 5) |  | 95 |  |  |  | 
5 | O=C(Nc1cccc(Cl)c1Cl)N1CCN2C(=O)N([C@@H]3C[C@H]3c3ccccc3)C(=O)[C@@H]2C1 |  | 670 |  |  |  | 
6 | O=C(Nc1cccc(Cl)c1Cl)N1CCN2C(=O)N([C@H]3C[C@@H]3c3ccccc3)C(=O)[C@H]2C1 |  | 650 |  |  |  | 

The remaining compounds from weak to strong by IC50 [5], led by results:

Row | half-life [3] [h] | IC50 [5] [nM] | Vd [7] [L/kg] | clearance [8] [mL/min/kg] | IC50 [9] [nM] | SMILES | also measured
7 | 10 | 21 | 10 | 58 | 42 | O=C(Nc1cccnc1-c1ccsc1)N1CCN2C(=O)N([C@H]3C[C@@H]3c3ccccc3)C(=O)[C@@H]2C1 | Vd [1]: 1 L/kg; clearance [2]: 7.6 mL/min/kg; bioavailability [4]: 41%; half-life [6]: 3.1 h
8 |  | 19 |  |  | 60 | C[C@@]12CN(C(=O)Nc3ccccc3-c3ccccc3)CCN1C(=O)N([C@H]1C[C@@H]1c1ccccc1)C2=O | 
9 |  | 18 |  |  | 32 | O=C(Nc1ccnn1-c1cccc(Cl)c1)N1CCN2C(=O)N([C@H]3C[C@@H]3c3ccccc3)C(=O)[C@@H]2C1 | 
10 | 3.8 | 16 | 6 | 48 | 22 | N#Cc1cccc(-c2ncccc2NC(=O)N2CCN3C(=O)N([C@H]4C[C@@H]4c4ccccc4)C(=O)[C@@H]3C2)c1 | bioavailability [4]: 43%
